Most compounds without a hit are left out; they make up all but 2.2% or so of the library.
Yeast superoxide – yeast age-related superoxide inhibition as caloric restriction mimetic; superoxide response (% of plate mean), % at 10 µM; hit rate 0.18% among 330,000; S. cerevisiae aged cells, superoxide DHE fluorescence; stronger effect = lower value; AID 2690;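 active = superoxide response under a set limit, about three screen SD below normal, cut at about 65% in these data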;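 also: yeast aged for seven days with compound at 30 °C before DHE staining; 100% = average MFI of all compound-treated wells on the plate with controls excluded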
IMP-1 inh-1 – blocks Pseudomonas aeruginosa IMP-1 metallo-beta-lactamase. inhibition, % at 5.6 µM. purified IMP-1, nitrocefin hydrolysis, epi-absorbance fluorescence. hit rate 0.45% among 290,000. AID 1556;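 active = inhibition above the mean plus 3 SD of all compounds in the same screening run, cut at about 4.5% in these data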;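 also: 0% = IMP-1 with DMSO and 100% = DMSO wells lacking enzyme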
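System: Purified recombinant IMP-1 metallo-beta-lactamase enzyme | Measured by: Fluorescence quenching readout, ex 480/em 530 nm | Replication: Singlicate | Incubation: 15 min preincubation plus 25 min reaction at 25 °C | Evaluation: Percent inhibition from optical density relative to buffer-blank wells | Benchmarks: DMSO with and without IMP-1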
PvdQ inh – P. aeruginosa PvdQ acylase inhibition | purified PvdQ acylase, fluorescence plate reader | inhibition, % at 10 µM | hit rate 0.063% among 340,000 | AID 488965; in the data active = inhibition above about 30%, passing the limit was not always enough;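 also: 0% = vehicle neutral wells and 100% = reference inhibitor wells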
VIM-2 inhibitor – inhibitors of Pseudomonas aeruginosa VIM-2 metallo-beta-lactamase; purified VIM-2, nitrocefin hydrolysis, epi-absorbance fluorescence; inhibition, % at 5.6 µM; hit rate 0.89% among 290,000; AID 1527;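 active = inhibition above the mean of all tested compounds plus 3 SD, cutoff set per screening run, cut at about 7.5% in these data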;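 also: red hydrolysis product quenches plate fluorescence so inhibitors raise well fluorescence; 0% = enzyme with DMSO and 100% = DMSO without enzyme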
PHOSPHO1 block – inhibitors of human PHOSPHO1 phosphatase. inhibition, % at 13.3 µM. hit rate 1.1% among 290,000. recombinant PHOSPHO1, absorbance phosphatase assay. Q8TCT1. AID 1565; in the data active = inhibition above about 60%
Target sequence (Q8TCT1 whole entry, looked up): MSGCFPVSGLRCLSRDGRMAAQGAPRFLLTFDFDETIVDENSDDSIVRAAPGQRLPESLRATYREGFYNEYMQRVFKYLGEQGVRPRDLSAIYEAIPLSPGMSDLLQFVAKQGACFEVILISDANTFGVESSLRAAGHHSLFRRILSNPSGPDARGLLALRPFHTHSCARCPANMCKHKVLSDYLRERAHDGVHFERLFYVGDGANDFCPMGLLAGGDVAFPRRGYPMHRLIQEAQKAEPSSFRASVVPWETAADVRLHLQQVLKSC
IMP-1 inh-2 – IMP-1 inhibition, counter-screen for VIM-2 inhibitors | shares compounds with VIM-2 inhibitor | purified IMP-1, nitrocefin hydrolysis, epi-absorbance fluorescence | inhibition, % at 5.6 µM | 1,300 tested, under 10 active; call rule not given here;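 also: 0% = enzyme with vehicle and 100% = vehicle without enzyme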
VIM-2 FRET inh – counter-screen for VIM-2 inhibitors: epi-absorbance artifacts via FRET; AID 1857; shares compounds with VIM-2 inhibitor; purified VIM-2, CCF2 FRET substrate hydrolysis; inhibition, % at 5.6 µM; hit rate 23% among 1,300;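 active = inhibition above the mean of all tested compounds plus 3 SD, cut at about 19% in these data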;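 also: 0% = VIM-2 plus DMSO and 100% = no enzyme wells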
TEM-1 inh – selectivity counter-screen for VIM-2 inhibitors: E. coli TEM-1 inhibitors; shares compounds with VIM-2 inhibitor; Purified TEM-1, nitrocefin hydrolysis, epi-absorbance fluorescence; inhibition, % at 5.6 µM; hit rate 3% among 1,300; AID 1866;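 active = inhibition above that campaign's mean inhibition plus 3 SD, cut at about 0.46% in these data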;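 also: 0% = TEM-1 with DMSO and 100% = TEM-1 with 100 µM potassium clavulanate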
Target sequence (P62593 whole entry, looked up): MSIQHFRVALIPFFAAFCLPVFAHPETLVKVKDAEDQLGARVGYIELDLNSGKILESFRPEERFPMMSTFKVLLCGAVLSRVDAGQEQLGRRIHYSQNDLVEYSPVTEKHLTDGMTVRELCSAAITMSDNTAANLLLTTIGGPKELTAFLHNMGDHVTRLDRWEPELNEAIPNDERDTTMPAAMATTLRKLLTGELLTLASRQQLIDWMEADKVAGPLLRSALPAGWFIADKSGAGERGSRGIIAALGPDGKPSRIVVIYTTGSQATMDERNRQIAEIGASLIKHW
VIM-2 inh conf – confirmation of P. aeruginosa VIM-2 metallo-beta-lactamase inhibitors; shares compounds with VIM-2 inhibitor; purified VIM-2, nitrocefin hydrolysis, epi-absorbance; inhibition, % at 5.6 µM; hit rate 96% among 1,300; AID 2187;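 active = inhibition of the VIM-2 beta-lactamase enzyme above about 11% from the earlier first-round screen, limit read from the data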;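 also: 0% = VIM-2 with DMSO and 100% = buffer wells without enzyme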
CR mimetic CP – yeast aging superoxide inhibition, cherry pick confirmation | shares compounds with Yeast superoxide | S. cerevisiae aging, superoxide DHE fluorescence; stronger effect = lower value | superoxide response (% of plate), % at 10 µM | hit rate 1% among 850;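 active = superoxide signal below 65% of the plate average of sample wells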;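 also: cells aged with compound for 7 days at 30 degrees C before staining; 100% equals mean DHE fluorescence of all compound wells on the plate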
DHE fluor count – DHE fluorescence interference, counter-screen artifact; shares compounds with Yeast superoxide; S. cerevisiae BY4741, flow cytometry; stronger effect = lower value; fluorescence response, % at 10 µM; 850 tested, under 10 active; AID 435000;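 active = fluorescence response below 15%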;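 also: percent of the mean fluorescence averaged over all compound wells on the plate; lower means stronger quenching of DHE signal or ROS scavenging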
* marks the source's active call; other numbers are inactive results; . = no result given.

SMILES	Yeast superoxide	IMP-1 inh-1	PvdQ inh	VIM-2 inhibitor	PHOSPHO1 block	CR mimetic CP	DHE fluor count	others
COc1ccc(Cl)cc1N=Cc1c(O)n(C)c(=O)n(C)c1=O	102	-1	-2	13*	.	.	.	IMP-1 inh-2=-2;VIM-2 FRET inh=-2;TEM-1 inh=-5;VIM-2 inh conf=21*
Cc1cc(OC(C)C(=O)NCc2ccncc2)c2c3c(c(=O)oc2c1)CCC3 (stereo unspecified)	94	-3	-7	26*	31	.	.	IMP-1 inh-2=-3;VIM-2 FRET inh=-2;TEM-1 inh=-8;VIM-2 inh conf=42*
C[C@]12CC[C@H](O)C[C@@H]1CC[C@@H]1[C@@H]2CC[C@]2(C)C(=O)CC[C@@H]12	70	-5	-2	-2	20	.	.
C[C@]12CCC(=O)C[C@H]1CC[C@@H]1[C@@H]2CC[C@]2(C)[C@@H](O)CC[C@@H]12	73	.	.	.	.	99	118
Cc1ccc2c(c1)N(C(=O)CCC(=O)N1CCC3(CC1)OCCO3)CCO2	86	-2	-16	-3	53	.	.
COc1ccc(-n2c(O)c(C(C)=NCC3CCCO3)c(=O)[nH]c2=O)cc1 (stereo unspecified)	56*	-1	-1	0	32	107	126
Cc1ncc(CN2CCCC(C(=O)c3sccc3C)C2)s1 (stereo unspecified)	101	-1	-6	-1	24	.	.
C[C@]12CCC3[C@@H](CC[C@@H]4C[C@H](O)CC[C@]34C)[C@@H]1CCC2=O (stereo partly specified)	66	.	6	.	.	.	.
CCN1C[C@@]2(COC)C3[C@@H](OC)[C@H]4[C@@H]1[C@@]3(C1C[C@@]3(O)[C@H](OC(=O)c5ccccc5)C1[C@]4(OC(C)=O)[C@@H](O)[C@H]3OC)[C@@H](OC)C[C@H]2O (stereo partly specified)	98	.	.	.	.	.	.
CCC(=O)OC1CCC2C3CCC4CC(=O)C=CC4(C)C3CCC12C (stereo unspecified)	.	.	20	.	.	.	.
CNc1ccc2nc3ccccc3[n+](C)c2c1	62*	-8	-10	8.0*	24	62*	110
CC(=NCCCn1ccnc1)c1c(O)n(-c2ccccc2)c(=O)[nH]c1=O	112	-4	3	-2	3	.	.
CC12CCC3C(CCCC4CC(=O)CCC43C)C1CCC2O (stereo unspecified)	.	.	-15	.	.	.	.
O=C1C(=O)c2ccccc2-c2ccccc21	78	1	0	17*	100*	.	.	IMP-1 inh-2=-5;VIM-2 FRET inh=-5;TEM-1 inh=-4;VIM-2 inh conf=18*
CC12CCC3C(CCC4CC(=O)C(C(O)C(F)(F)F)CC43C)C1CCC2O (stereo unspecified)	.	.	2	.	.	101	115
CN(C)c1ccc(C2C3C=CC(C3)C2(C#N)C(=O)O)c(Br)c1 (stereo unspecified)	94	-3	-3	-4	8	.	.
O=c1c2ccccc2nc(-c2ccccc2)n1-c1ccccc1	109	-4	-7	0	36	.	.
CCOc1ccc(C2SCC(=O)Nc3c2c(=O)[nH]n3C2CCCCCC2)cc1 (stereo unspecified)	62*	-3	-6	-3	6	105	96
Cc1cc(OC(C)C(=O)NCC(O)c2ccccc2)c2c3c(c(=O)oc2c1)CCC3 (stereo unspecified)	111	0	6	3	18	.	.
C[C@]12CCC3C(CC[C@H]4C[C@@H](O)CC[C@]34C)C1CCC2=O (stereo partly specified)	63*	.	-12	.	.	90	103
C[C@]12CCC3C(CC[C@H]4C[C@@H](O)CC[C@]34C)C1[C@H]1CN=N[C@H]1[C@@H]2O (stereo partly specified)	108	.	-5	.	.	134	120
Cc1cc(OC(C)C(=O)NCc2ccncc2)c2c3c(c(=O)oc2c1)CCCC3 (stereo unspecified)	119	3	7	26*	-4	.	.	IMP-1 inh-2=-2;VIM-2 FRET inh=-4;TEM-1 inh=-9;VIM-2 inh conf=32*
O=[N+]([O-])c1ccc(OP(=O)(O)Oc2ccc([N+](=O)[O-])cc2)cc1	.	.	6	.	.	.	.
C[C@]12CCC(=O)C=C1CCC1C2CC[C@@]2(C)C1CC[C@@H]2O (stereo partly specified)	92	.	-7	.	.	.	.
O=[N+]([O-])c1ccc(-c2ccccc2)c([As](=O)(O)O)c1	97	-1	-11	76*	39	.	.	IMP-1 inh-2=-3;VIM-2 FRET inh=82*;TEM-1 inh=-3;VIM-2 inh conf=80*
SMILES	Yeast superoxide	IMP-1 inh-1	PvdQ inh	VIM-2 inhibitor	PHOSPHO1 block	CR mimetic CP	DHE fluor count	others
CSCCC(NC(=O)CCC(=O)OC1CC[C@H]2[C@@H]3CC[C@H]4CC(=O)CC[C@]4(C)[C@H]3CC[C@]12C)C(=O)O (stereo partly specified)	97	0	2	0	-61	83	105
N=Cc1c(O)n(-c2ccc(C34CC5CC(CC(C5)C3)C4)cc2)c(=O)[nH]c1=O	111	-2	14	-2	-13	.	.
C=CCN(CC#CCOc1ccccc1OC)CC=C	81	-1	.	-2	20	.	.
COc1ccc(CC2C(=O)NC(C)C(=O)N(C)C3C(=O)N(C)C(Cc4ccc(O)c(c4)Oc4ccc(cc4)C3O)C(=O)NC(C)C(=O)NC(C)C(=O)N2C)cc1 (stereo unspecified)	.	.	-23	.	.	.	.
C=CCn1c(O)c(C(C)=NCCCn2ccnc2)c(=O)[nH]c1=O	111	-2	-4	58*	46	.	.	IMP-1 inh-2=-3;VIM-2 FRET inh=-2;TEM-1 inh=-6;VIM-2 inh conf=78*
O=c1c2ccccc2[se]n1-c1ccccc1	132	-2	-1	27*	89*	.	.	IMP-1 inh-2=-3;VIM-2 FRET inh=-87;TEM-1 inh=-10;VIM-2 inh conf=42*
C[C@]12CCC3C(CC[C@H]4C[C@@H](O)CC[C@]34C)C1C[C@@H](Br)[C@H]2O (stereo partly specified)	77	.	.	.	.	104	112
COC(=O)C(O)(c1ccc(NC(=O)Oc2ccccc2)cc1)C(F)(F)F (stereo unspecified)	102	-3	3	-3	20	.	.
C[C@]12CCC3C(CC[C@H]4C[C@@H](O)CC[C@]34C)C1CC[C@@H]2OC(=O)[C@H](N)CCCCN (stereo partly specified)	82	.	-6	.	.	73	98
OC[C@@H](O)CCl	104	.	.	.	.	.	.
CN1CCN(c2ccc(NC(=O)Oc3ccccc3)cc2)CC1	92	-5	4	29*	19	.	.	IMP-1 inh-2=-5;VIM-2 FRET inh=-4;TEM-1 inh=-6;VIM-2 inh conf=24*
